Source: publication PMC6957252 (Bioorganic & medicinal chemistry, 2016)
Values belong to the compound of their own block, whether it stands above or below them.

Legend:
[1] = molecular target: human TRPV1 (Homo sapiens, UniProt Q8NER1); assay: binding competition assay with [3H]RTX; conditions: ratio of Ki versus 1S
Summary of the method: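 Competition binding of [3H]RTX to human TRPV1 heterologously expressed in CHO cells. Binding affinity reported as Ki. Values are mean ± SEM of at least three experiments.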

[2] = molecular target: human TRPV1 heterologously expressed in Chinese hamster ovary (CHO) cells (Homo sapiens, UniProt Q8NER1); assay type: cell-based
Summary of the method: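 45Ca2+ uptake in CHO cells heterologously expressing human TRPV1. […] Ki is calculated to account for competition between capsaicin and antagonist. In agonist mode, 300 nM capsaicin (saturating) defines maximal response, and absence or weakness of uptake is scored as no or weak effect. Values are mean ± SEM of at least three experiments.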

[3] = in vivo; cited from earlier work
[4] = neuropathic pain model; cited from earlier work

Chain of human TRPV1 heterologously expressed in Chinese hamster ovary (CHO) cells (Q8NER1 whole entry): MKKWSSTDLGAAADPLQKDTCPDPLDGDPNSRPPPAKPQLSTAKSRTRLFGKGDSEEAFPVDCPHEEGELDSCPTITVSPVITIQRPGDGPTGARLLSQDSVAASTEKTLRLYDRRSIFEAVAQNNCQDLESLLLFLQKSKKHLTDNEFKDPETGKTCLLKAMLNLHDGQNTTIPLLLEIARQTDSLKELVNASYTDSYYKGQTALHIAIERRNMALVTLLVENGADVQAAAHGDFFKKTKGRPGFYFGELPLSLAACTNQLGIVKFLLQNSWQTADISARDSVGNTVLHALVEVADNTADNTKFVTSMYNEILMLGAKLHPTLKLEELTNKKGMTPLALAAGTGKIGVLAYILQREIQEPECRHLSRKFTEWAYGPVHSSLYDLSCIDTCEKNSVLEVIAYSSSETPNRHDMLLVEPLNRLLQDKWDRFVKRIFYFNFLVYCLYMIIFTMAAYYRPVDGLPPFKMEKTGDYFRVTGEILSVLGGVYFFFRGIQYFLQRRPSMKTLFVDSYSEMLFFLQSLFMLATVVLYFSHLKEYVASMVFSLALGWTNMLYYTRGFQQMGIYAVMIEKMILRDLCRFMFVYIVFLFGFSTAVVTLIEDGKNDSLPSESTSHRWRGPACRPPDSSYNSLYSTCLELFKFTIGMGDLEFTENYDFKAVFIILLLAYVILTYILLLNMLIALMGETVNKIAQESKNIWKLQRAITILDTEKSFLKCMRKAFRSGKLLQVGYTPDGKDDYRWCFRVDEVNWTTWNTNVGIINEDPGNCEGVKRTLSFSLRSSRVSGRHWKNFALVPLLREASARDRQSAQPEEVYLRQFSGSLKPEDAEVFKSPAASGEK
Chain of human TRPV1 (Q8NER1 whole entry): as above

fold increase in binding affinity compared to 1S [1]: 5 fold
fold decrease in antagonism compared to 1S ([2]; ratio of Ki(ant) versus 1S): 1.5 fold
SMILES: C[C@H](C(=O)NCc1ccc(C(F)(F)F)nc1N(Cc1ccccc1)S(=O)(=O)c1ccccc1)c1ccc(NS(C)(=O)=O)c(F)c1 [Compound 12S, (S)-N-((2-(N-Benzylphenylsulfonamido)-6-(trifluoromethyl)pyridin-3-yl)methyl)-2-(3-fluoro-4-(methylsulfonamido)phenyl)propanamide]

activity on hTRPV1 (in words) ([2]; binding affinity and antagonism, Table 1 series): little activity
SMILES: CC(C(=O)NCc1ccc(C(F)(F)F)nc1NS(=O)(=O)c1ccccc1)c1ccc(NS(C)(=O)=O)c(F)c1 (stereo not shown) [Compound 6, 2-(3-Fluoro-4-(methylsulfonamido)phenyl)-N-((2-(phenylsulfonamido)-6-(triflu-oromethyl)pyridin-3-yl)methyl)propanamide]

SMILES: CC1CCN(c2nc(C(F)(F)F)ccc2CNC(=O)C(C)c2ccc(NS(C)(=O)=O)c(F)c2)CC1 (stereo not shown) [Compound 1]
effect on capsaicin-induced hypothermia [3]: blocked capsaicin-induced hypothermia
antiallodynic activity [4]: potent antiallodynic activity

fold more potent antagonism than 12 ([2]; ratio of Ki(ant) versus 12): ca. 3 fold
SMILES: COc1ccc(CN(c2nc(C(F)(F)F)ccc2CNC(=O)C(C)c2ccc(NS(C)(=O)=O)c(F)c2)S(=O)(=O)c2ccccc2)cc1 (stereo not shown) [Compound 19, 2-(3-Fluoro-4-(methylsulfonamido)phenyl)-N-((2-(N-(4-methoxybenzyl)phenyl-sulfonamido)-6-(trifluoromethyl)pyridin-3-yl)methyl)propanamide]

fold reduction in antagonism compared to lead compound 1 ([2]; ratio of Ki(ant) versus compound 1): 2.5 fold
SMILES: CC(C(=O)NCc1ccc(C(F)(F)F)nc1N(Cc1ccccc1)S(=O)(=O)c1ccccc1)c1ccc(NS(C)(=O)=O)c(F)c1 (stereo not shown) [Compound 12, N-((2-(N-Benzylphenylsulfonamido)-6-(trifluoromethyl)pyridin-3-yl)methyl)-2-(3-fluoro-4-(methylsulfonamido)phenyl)propanamide]
